Ki data for four compounds are collected here from ChEMBL document CHEMBL1765020, “Synthesis and structure-affinity relationships of novel dibenzylideneacetone derivatives as probes for β-amyloid plaques” (J Med Chem, 2011).

This assay can be described thus: Displacement of [125I]IMPY from amyloid beta (1 to 42) aggregate after 2 hrs by gamma counting. A digest of the protocol:
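Competition binding in 1 mL PBS (0.2 M, pH 7.4). Aggregated Aβ1-42 fibrils (60 nM final) with [125I]IMPY and inhibitor at 10^-5 to 10^-10 M, added in ethanol. Nonspecific binding was defined with 1 μM IMPY. Incubated 2 h at 37 °C with shaking, then vacuum-filtered through glass fibre filters and the bound fraction gamma-counted. IC50 was converted to Ki by Cheng-Prusoff; triplicate, mean ± SD.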

On to `O=C1/C(=C/c2ccc(Cl)cc2)CCC/C1=C\c1ccc(Cl)cc1`, for which affinity was put at a Ki of 11.4 nM. For `CN(C)c1ccc(/C=C/C(=O)/C=C/c2c(F)cccc2Cl)cc1`, affinity was put at a Ki of 9.2 nM.

`CN(C)c1ccc(/C=C/C(=O)/C=C/c2cccc([N+](=O)[O-])c2)cc1` showed a Ki of 4 nM. Take `CN(C)c1ccc(/C=C/C(=O)/C=C/c2cc(C(F)(F)F)cc(C(F)(F)F)c2)cc1`: the inhibition constant (Ki) was 4 nM.
